Where two headings read alike, the source gives them in different places.
What was measured:
advanced solid tumors [1] = assay: Best overall response per RECIST version 1.1, Part B; format: in vivo, human
[2] = Food effect on peposertib pharmacokinetics, Part FE; format: in vivo, human; details: after a single dose, sampling did not cover tmax
[3] = 50-mg film-coated hot melt extrudate tablets; estimated; cited from earlier work
DNA-PK = details: previous studies; cited from earlier work
advanced solid tumors [4] = assay: Disease control by baseline PD-L1 and DNA-PK immunohistochemistry; format: in vivo, human
In short: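 Immunohistochemistry on pretreatment archival tumor tissue; in Parts A and B, fresh samples were taken when no archival tissue was available. DNA-PK staining was scored as an H-score combining prevalence and staining intensity, then related to disease control.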

[5] = test system: patients with advanced solid tumors; details: Part A

## COc1ccc([C@@H](O)c2cc(-c3ncnc4cc(N5CCOCC5)ccc34)c(F)cc2Cl)nn1 [Peposertib]
Advanced solid tumors [1]
  Patients with complete response (CR) or partial response (PR): no patients
Advanced solid tumors [1]; all dose levels
  Best overall response of stable disease (SD) or non-CR/non-PD: 31.6%
[2]
  Effect of food on peposertib Cmax: food delayed peposertib Cmax
[3]
  Increase in bioavailability versus capsules: 75%
DNA-PK
  DNA-PK inhibition: time- and concentration-dependent manner
Advanced solid tumors [4]; Part A
  Patients with SD among PD-L1+ tumors: two of seven
  Patients with SD among PD-L1− tumors: two of 17
Advanced solid tumors [4]; Part B
  Patients with SD among PD-L1+ tumors: two of seven
  Patients with SD among PD-L1− tumors: three of nine
Advanced solid tumors [4]; Parts A, B and FE
  Association between DNA-PK H-score and disease control: No association
[5]; 100 mg b.i.d.
  DLT by preferred term: Acute kidney injury: 0 n (%)
  DLT by preferred term: Febrile neutropenia: 0 n (%)
  DLT by preferred term: Neutropenia: 0 n (%)
  DLT by preferred term: Neutrophil count decreased: 0 n (%)
  DLT by preferred term: Pneumonitis: 0 n (%)
  DLT by preferred term: Pyrexia: 0 n (%)
  DLT by preferred term: Rash: 0 n (%)
  DLTs per patient: 1: 0 n (%)
  DLTs per patient: 2: 0 n (%)
  DLTs per patient: ≥3: 0 n (%)
  Patients with DLT: 0 n (%)
[5]; 200 mg b.i.d.
  DLT by preferred term: Acute kidney injury: 0 n (%)
  DLT by preferred term: Febrile neutropenia: 0 n (%)
  DLT by preferred term: Neutropenia: 0 n (%)
  DLT by preferred term: Neutrophil count decreased: 0 n (%)
  DLT by preferred term: Pneumonitis: 0 n (%)
  DLT by preferred term: Pyrexia: 0 n (%)
  DLT by preferred term: Rash: 0 n (%)
  DLTs per patient: 1: 0 n (%)
  DLTs per patient: 2: 0 n (%)
  DLTs per patient: ≥3: 0 n (%)
  Patients with DLT: 0 n (%)
[5]; 250 mg b.i.d.
  DLT by preferred term: Acute kidney injury: 0 n (%)
  DLT by preferred term: Febrile neutropenia: 0 n (%)
  DLT by preferred term: Neutropenia: 0 n (%)
  DLT by preferred term: Neutrophil count decreased: 0 n (%)
  DLT by preferred term: Pneumonitis: 1 (50.0) n (%)
  DLT by preferred term: Pyrexia: 0 n (%)
  DLT by preferred term: Rash: 0 n (%)
  DLTs per patient: 1: 1 (50.0) n (%)
  DLTs per patient: 2: 0 n (%)
  DLTs per patient: ≥3: 0 n (%)
  Patients with DLT: 1 (50.0) n (%)
[5]; 300 mg b.i.d.
  DLT by preferred term: Acute kidney injury: 0 n (%)
  DLT by preferred term: Febrile neutropenia: 0 n (%)
  DLT by preferred term: Neutropenia: 0 n (%)
  DLT by preferred term: Neutrophil count decreased: 0 n (%)
  DLT by preferred term: Pneumonitis: 1 (25.0) n (%)
  DLT by preferred term: Pyrexia: 0 n (%)
  DLT by preferred term: Rash: 0 n (%)
  DLTs per patient: 1: 1 (25.0) n (%)
  DLTs per patient: 2: 0 n (%)
  DLTs per patient: ≥3: 0 n (%)
  Patients with DLT: 1 (25.0) n (%)
[5]; 400 mg b.i.d.
  DLT by preferred term: Acute kidney injury: 1 (25.0) n (%)
  DLT by preferred term: Febrile neutropenia: 1 (25.0) n (%)
  DLT by preferred term: Neutropenia: 1 (25.0) n (%)
  DLT by preferred term: Neutrophil count decreased: 1 (25.0) n (%)
  DLT by preferred term: Pneumonitis: 0 n (%)
  DLT by preferred term: Pyrexia: 1 (25.0) n (%)
  DLT by preferred term: Rash: 1 (25.0) n (%)
  DLTs per patient: 1: 1 (25.0) n (%)
  DLTs per patient: 2: 1 (25.0) n (%)
  DLTs per patient: ≥3: 1 (25.0) n (%)
  Patients with DLT: 3 (75.0) n (%)
